hERG protect: shields human hERG channel from block by proarrhythmic agents | Q12809 | CHO-hERG, FluxOR thallium flux, dofetilide IC70 present | activation (rescue from dofetilide block), less the hit threshold, % at 10 µM | hit rate 0.51% among 310,000;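 active = activation above the mean of controls blocked by dofetilide plus 5 SD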;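 note: thallium influx through hERG after potassium depolarization seen as dye fluorescence rise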
KCNQ1 inh: blocks the human KCNQ1 potassium channel | hit rate 1.3% among 310,000 | AID 2642 | B-score at 10 µM | CHO-K1 KCNQ1, FluxOR thallium flux fluorescence; hits give high values;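 active = compounds whose thallium flux B-score, printed positive for inhibition, exceeds three library SD while starting fluorescence stays within three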;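 note: channel opened by potassium depolarization with thallium stimulus after 20 min compound exposure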
Target sequence (P51787 whole entry, looked up): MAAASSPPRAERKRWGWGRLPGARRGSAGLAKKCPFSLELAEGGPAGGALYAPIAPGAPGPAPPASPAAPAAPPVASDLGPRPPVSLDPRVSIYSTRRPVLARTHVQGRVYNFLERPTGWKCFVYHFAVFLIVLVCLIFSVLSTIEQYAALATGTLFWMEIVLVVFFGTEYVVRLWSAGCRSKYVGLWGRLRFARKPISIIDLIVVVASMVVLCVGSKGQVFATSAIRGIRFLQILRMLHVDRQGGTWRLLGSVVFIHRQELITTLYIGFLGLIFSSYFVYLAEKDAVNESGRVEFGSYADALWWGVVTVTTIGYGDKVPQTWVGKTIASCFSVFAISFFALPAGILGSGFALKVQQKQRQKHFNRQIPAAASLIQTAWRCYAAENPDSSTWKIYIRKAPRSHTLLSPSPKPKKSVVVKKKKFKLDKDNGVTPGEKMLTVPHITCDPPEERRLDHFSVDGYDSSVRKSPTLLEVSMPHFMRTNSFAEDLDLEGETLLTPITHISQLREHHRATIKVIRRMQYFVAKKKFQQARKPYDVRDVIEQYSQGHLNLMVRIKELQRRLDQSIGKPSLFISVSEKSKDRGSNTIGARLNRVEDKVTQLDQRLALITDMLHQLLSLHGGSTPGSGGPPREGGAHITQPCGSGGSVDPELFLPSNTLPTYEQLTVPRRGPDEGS
KCC2 mod: KCC2 (human) Cl- transport modulation | AID 1456 | Q9H2X9 | KCC2 cells, thallium flux FluoZin-2 fluorescence | hit rate 2.2% among 190,000 | B-score of Tl+ flux slope (higher = more flux/activation; lower = inhibition) at 10 µM;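 active = thallium flux slope and its plate-corrected score both differing from the plate sample mean at a set confidence after two filtering rounds, in either direction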;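 note: slope of fluorescence scaled to starting intensity during 10 to 20 s after thallium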
AI-2 QS mod: Vibrio harveyi AI-2 quorum sensing modulation | Vibrio harveyi JMH597 AI-2 luminescence/OD600 ratio, 9 h; hits give low values; strain lacks LuxN and CqsS sensors; 0 = neutral-control median | activity change, % at 7.5 µM | hit rate 0.4% among 300,000; in the data active = activity change below about -75%, passing the limit was not always enough; inconclusive = no clear call, values can overlap the other calls;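 note: luminescence divided by OD600 gain over 9 h not by final OD600 alone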
SUMO Mot1 rescue: blocks SUMOylation pathway, rescuing yeast Mot1-301 growth; S. cerevisiae Mot1-301 growth rescue, ATP luminescence, 38.5C; percent above DMSO median, 100 means doubled; growth rescue, % at 18.8 µM; hit rate 1% among 320,000;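 active = every valid replicate shows activation above 250% relative to neutral control wells; inactive = the rest, any valid replicate at or below 250%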;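 note: OY570 slx delta 5 strain wells were the positive control but not used for scaling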
KCNQ1 act: potentiates or activates the human KCNQ1 potassium channel | CHO-K1 KCNQ1, thallium flux FluxOR fluorescence; hits give high values | P51787 | hit rate 0.35% among 310,000 | AID 2648 | B-score at 10 µM;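 active = fluorescence ratio B-score, a plate-corrected score, at least three library SD, with initial intensity B-score within 5 SD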
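Assay system: stable KCNQ1 CHO-K1 line; medium: assay buffer, equal DMSO in all wells; timing: 90 min dye loading and 20 min compound exposure, both at room temperature; technique: kinetic FluxOR thallium fluorescence, 10-s 1-Hz baseline, 110-s post-stimulus read; read-out basis: B score of baseline-normalized fluorescence ratio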
KCC2 secondary: KCC2 (human) modulation, secondary assay; hit rate 15% among 3,700; HEK293-KCC2, thallium flux, FluoZin2 fluorescence; hits give high values; shares compounds with KCC2 mod; normalised thallium flux (F/F0 slope) at 10 µM;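 active = thallium flux slope above the same plate's solvent-only control mean plus 3 SD; inconclusive = the two replicate wells disagree; inactive = no significant difference from solvent-only control wells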
KCC2 bumet counter: bumetanide-insensitive thallium flux in KCC2 cells with ouabain, counter-screen; HEK293-KCC2 + bumetanide/ouabain, thallium flux FluoZin2; hits give high values; normalized thallium flux at 10 µM; shares compounds with KCC2 mod; hit rate 49% among 3,700;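 active = thallium entry rate above the same plate's blocked-transporter control wells by more than 3 SD; inconclusive = the two repeat wells disagree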;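 note: raw slope of fluorescence over initial fluorescence between 10 and 20 s after thallium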
KCC2 sec2: KCC2 (human) modulation, second secondary assay; shares compounds with KCC2 mod; HEK293-KCC2, thallium flux FluoZin2 fluorescence; actives lie on both sides; F/F0 rise rate, 10–20 s post-thallium; normalized thallium flux at 10 µM; hit rate 23% among 3,700; AID 1715;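 active = thallium flux slope more than 3 SD above or below the plate's solvent-only control mean, mostly below; inconclusive = the two repeat wells disagreed; inactive = no significant shift from solvent-only controls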;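 note: raw slope with 0.1% DMSO as baseline and bumetanide as block control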
HEK293 Tl flux: acts in parental HEK cells, KCC2 counter-screen; HEK293 parental cells, thallium flux FluoZin2, ouabain; baseline-ratio fluorescence slope, 10–20 s after thallium; shares compounds with KCC2 mod; thallium flux rate (normalised fluorescence) at 10 µM; hit rate 46% among 3,700;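 active = thallium flux rate significantly above the same plate's solvent-only control wells, beyond their mean plus 3 SD; inconclusive = the two replicate wells gave conflicting results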
KCC2 ouabain: confirmation of human KCC2 modulators with ouabain. shares compounds with KCC2 mod. HEK293-KCC2, thallium flux FluoZin2 fluorescence; bidirectional: low = inhibitor, high = activator. raw Tl+ flux slope (below DMSO = inhibition, above = activation) at 10 µM. hit rate 48% among 3,700;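 active = thallium flux slope beyond 3 SD from same-plate DMSO control mean in most replicates, usually higher, sometimes lower; inconclusive = repeat tests gave conflicting results; inactive = no significant difference from controls in most replicates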;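 note: slope of initial-normalized fluorescence between seconds 10 and 20 after thallium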
HEK293 Tl flux2: counter-screen for KCC2 modulators: effect in parental HEK293 cells. shares compounds with KCC2 mod. thallium flux FluoZin-2 fluorescence slope. thallium flux slope at 10 µM. hit rate 33% among 3,700;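 active = thallium flux slope above the same plate's solvent-control mean plus 3 SD in both duplicate wells; inconclusive = duplicate wells that disagreed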;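 note: run without ouabain in cells lacking the KCC2 cotransporter; slope of fluorescence scaled to its starting value between 10 and 20 s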
An asterisk follows results filed as active; i = inactive; ? = inconclusive; · = no result shown. Most compounds without a hit are left out; they make up all but 4.2% or so of the library.

SMILES | hERG protect | KCNQ1 inh | KCC2 mod | AI-2 QS mod | SUMO Mot1 rescue | KCNQ1 act | KCC2 secondary | KCC2 bumet counter | KCC2 sec2 | HEK293 Tl flux | KCC2 ouabain | HEK293 Tl flux2
Cc1cc(C)c2c(N)c3cccc(C)c3nc2n1 | -2 | i | 0.18 | 14 | -9 | i | · | · | · | · | · | ·
COc1cc(OC)c2cc(C(=O)N[C@@H](Cc3ccccc3)C(=O)O)n(C)c2c1 | -10 | i | · | 11 | -16 | i | · | · | · | · | · | ·
O=C(NC(=S)Nc1ccc(Br)cn1)c1cccs1 | 4 | i | 7.7* | 1 | 10 | 13* | 0.0077 | 0.024* | 0.036 | 0.017* | 0.033* | 0.018*
O=C(O)CN1CCc2ccccc2C1 | -10 | i | -0.19 | 8 | 7 | i | · | · | · | · | · | ·
CN(C(=S)NC(=O)c1ccc(Br)o1)c1ccccc1 | -1 | i | 7.7* | 24 | -3 | i | 0.0065 | 0.02* | 0.04* | 0.02* | 0.031* | 0.023*
COC(=O)c1ccc(CSc2ccc3nnc(-c4cccc(F)c4)n3n2)o1 | -12 | i | -1.9 | 22 | -17 | i | · | · | · | · | · | ·
O=C(c1cc(COc2ccc(F)cc2Cl)on1)N1CCC(OCc2cccnc2)CC1 | -8 | i | · | -3 | 0 | i | 0.0081 | 0.0064 | 0.028 | 0.007 | 0.03* | 0.01
O=C(CSc1nnc(-c2ccc(F)cc2)o1)N1CCN(C(=O)c2ccco2)CC1 | -4 | i | -4.4* | 43 | -7 | i | 0.0079 | 0.0066 | 0.03* | 0.0045 | 0.018* | 0.012
O=C1NC[C@H](c2ccccc2)N(CCc2cccc(F)c2)C1=O | -10 | i | 0.67 | 0 | 1 | i | · | · | · | · | · | ·
Cc1ccc2c(c1)[nH]c1c(N3CCN(Cc4ccccc4)CC3)ncnc12 | -25 | i | -0.37 | 28 | 0 | i | · | · | · | · | · | ·
Oc1ccccc1C1CC(c2cccs2)=NC(c2cccc(Br)c2)N1 (configuration not stated) | -10 | i | 0.75 | -9 | 593 | i | · | · | · | · | · | ·
O=C(Nc1cccnc1)c1ccc(COc2cc(Cl)ccc2Cl)o1 | 26* | i | -5.2* | 8 | 14 | i | 0.0063 | 0.0051 | ? | 0.0081 | 0.016* | 0.0099
O=C(NCCCn1ncc2ccccc21)c1cc(COc2c(F)cccc2F)on1 | -11 | i | -5.9* | 13 | -2 | i | 0.016 | ? | 0.022* | 0.0068 | 0.012* | 0.0099
CC1(C)Cc2c(cnn2-c2ccc(F)cc2)C(NC(=O)CCN2CCCCC2=O)C1 (configuration not stated) | -5 | i | · | 2 | -5 | i | · | · | · | · | · | ·
S=c1[nH]nc(-c2ccc3ccccc3n2)n1-c1cc(Cl)cc(Cl)c1 | -1 | i | 22* | 24 | 24 | i | 0.021* | 0.054* | 0.033 | 0.039* | 0.051* | 0.013*
O=C1c2ccccc2C(=O)N1CCSc1nncs1 | -6 | i | 0.76 | 4 | 5 | i | · | · | · | · | · | ·
CCc1cc(C(=O)O)c(NC(=O)C(c2ccccc2)c2ccccc2)s1 | -7 | i | -4.3* | -13 | 7 | i | 0.0083 | 0.0055* | 0.028 | 0.0069 | 0.016 | 0.0091
O=C(Cc1ccccc1)NNC(=S)NC(=O)c1cccs1 | -4 | i | 6.8* | -83* | -12 | i | 0.0049 | 0.014* | 0.033 | 0.015* | ? | 0.018*
Cc1ccc(-c2nnc(N(C)C(=O)C3CCCO3)s2)cn1 (configuration not stated) | -4 | i | · | 27 | · | i | · | · | · | · | · | ·
COc1ccccc1-c1nc(=S)c(C(C)=O)c(C)[nH]1 | -5 | i | 1.2 | 20 | -13 | i | · | · | · | · | · | ·
CCc1c(C)sc(NC(=O)c2cc(C(C)C)on2)c1C#N | -15 | i | 7.3* | 1 | 183 | i | 0.011 | 0.027* | 0.039 | ? | 0.031* | ?
COC(=O)c1ccc2c(=O)n(-c3ccc(OC)cc3)c(=S)[nH]c2c1 | -12 | i | 8.2* | -11 | · | i | 0.01 | 0.02* | 0.03 | 0.012* | ? | 0.0098
COc1cc2c(cc1OC)C(c1cccs1)CC(=O)N2 (configuration not stated) | -11 | i | · | 13 | -5 | i | 0.0063 | 0.0047 | 0.029 | 0.0081 | 0.019 | 0.011
O=C(NC1CC1)c1sc2ccccc2c1Cl | -1 | i | · | 13 | 11 | i | · | · | · | · | · | ·
CC(C)NC(=O)c1ccc2c(c1)N(Cc1ccccc1)C(=O)C(C)(C)O2 | -3 | i | · | -1 | 12 | i | · | · | · | · | · | ·
SMILES | hERG protect | KCNQ1 inh | KCC2 mod | AI-2 QS mod | SUMO Mot1 rescue | KCNQ1 act | KCC2 secondary | KCC2 bumet counter | KCC2 sec2 | HEK293 Tl flux | KCC2 ouabain | HEK293 Tl flux2
COCCn1c(SCC(=O)Nc2ccccc2)nnc1-c1ccoc1C | -8 | i | · | 12 | 4 | i | · | · | · | · | · | ·
COC(=O)CNC(=O)c1nn(-c2cccc(OC)c2)c(=O)c2ccccc12 | · | · | 0.29 | · | 141 | · | · | · | · | · | · | ·
C=CCn1c(SC2CCOC2=O)nc2scc(C3CC3)c2c1=O (configuration not stated) | -15 | i | · | 13 | 5 | i | · | · | · | · | · | ·
COc1ccc(C(=O)NNC(=S)NC(=O)c2cc(-c3ccccc3)nc3ccccc23)cc1 | -9 | i | 6.6* | 24 | -15 | 9* | 0.0072 | 0.017* | 0.032 | 0.022* | 0.026* | 0.015*
CCc1ccc(-n2c(=O)c3c(C)c(C(=O)N(C)C)sc3n(CC(=O)NCc3ccco3)c2=O)cc1 | -3 | i | 3.8* | -3 | 40 | i | 0.016 | 0.0046 | 0.03 | 0.0076 | 0.017 | 0.01
CCCCCC(=O)NNC(=S)NC(=O)c1cccc([N+](=O)[O-])c1 | -16 | i | 5.2 | -21 | -22 | i | · | · | · | · | · | ·
